One data set has as its target α1β3γ2 GABAA receptors (Rattus norvegicus, UniProt P18508+P62813). The class given is cell-based. The conditions noted are these: for in vitro efficacy: GABA EC3.
Data set [1] in a line: Quantification in rat plasma and brain tissue. It is filed as in vivo, Wistar rats. The conditions noted are these: for brain estimated free concentration: total × free fraction.
Data set [2] deals with male Wistar rats. The data set can be described thus: Spontaneous locomotor activity test. It is filed as in vivo. The note with it: for SLA total distance: 30 min recording, mean ± SEM.
Data set [3] concerns male Wistar rats. The data set can be described thus: Elevated plus maze test. The note with it: for EPM % time on open arms / EPM number of closed arm entries: mean ± SEM. It is filed as in vivo. In short, it runs like this:
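Maze 50 cm high, closed arms lit at 10 lux red. Rat placed centrally facing an enclosed arm and video-tracked for 5 min. Arm entry scored at 80% body crossing. One-way ANOVA; ANCOVA for % open-arm time with closed-arm entries as covariate; n=7.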

The subject of data set [4] is male Wistar rats. Nature of the data set: Open field test. The class given is in vivo. The note with it: for OF total distance: 15 min; for OF total distance / OF % time in central zone: mean ± SEM; for OF % time in central zone: first 5 min.
Data set [5] concerns male Wistar rats. The data set can be described thus: Grip strength test. The class given is in vivo. The conditions noted are these: for GS grip strength: mean ± SEM. In short, it runs like this:
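At 20 min post-dose, rats gripped a trapezoid wire grid on a grip-strength meter with their front paws and were lifted by the tail with increasing firmness until release. n=8 per group; one-way ANOVA.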

The subject of data set [6] is male Wistar rats. Nature of the data set: Rotarod test. It is filed as in vivo. The conditions noted are these: for RR time on rotarod: max 120 s, mean ± SEM.
The subject of data set [7] is male Wistar rats. Nature of the data set: Morris water maze test. It is filed as in vivo. The conditions noted are these: acquisition, mean ± SEM. In short, it runs like this: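 Pool 200 cm diameter, 23 °C water, platform submerged 2 cm. Four trials per block, max 120 s each, 60 s intertrial interval, pseudorandom starts. Escape latency video-tracked and averaged per rat per day; n=7.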

The test system of data set [8] is male Wistar rats. Nature of the data set: Peripheral nerve injury model. It is filed as in vivo.
For data set [9] the following is noted: ref Munro et al., 2008, cited from earlier work.

Here are results for four molecules from article PMC3996760 (Brain research, 2014).

Entries after “also recorded” stand apart in the source; their conditions may differ. Where two headings read alike, the source gives them in different places.

α1β3γ2 GABAA receptors, sequence (P62813 28-455): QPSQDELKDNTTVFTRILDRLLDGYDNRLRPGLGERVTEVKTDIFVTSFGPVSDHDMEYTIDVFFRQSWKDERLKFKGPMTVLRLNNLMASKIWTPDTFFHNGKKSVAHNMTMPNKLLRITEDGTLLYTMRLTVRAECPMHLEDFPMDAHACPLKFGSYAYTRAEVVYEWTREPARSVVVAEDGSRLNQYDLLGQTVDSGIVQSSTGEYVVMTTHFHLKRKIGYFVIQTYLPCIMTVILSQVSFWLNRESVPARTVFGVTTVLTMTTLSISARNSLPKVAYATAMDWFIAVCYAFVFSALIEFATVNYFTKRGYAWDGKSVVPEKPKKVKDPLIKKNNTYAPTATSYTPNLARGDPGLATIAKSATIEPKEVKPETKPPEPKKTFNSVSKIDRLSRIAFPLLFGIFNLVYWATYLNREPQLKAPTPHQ
α1β3γ2 GABAA receptors, sequence (P18508 39-466): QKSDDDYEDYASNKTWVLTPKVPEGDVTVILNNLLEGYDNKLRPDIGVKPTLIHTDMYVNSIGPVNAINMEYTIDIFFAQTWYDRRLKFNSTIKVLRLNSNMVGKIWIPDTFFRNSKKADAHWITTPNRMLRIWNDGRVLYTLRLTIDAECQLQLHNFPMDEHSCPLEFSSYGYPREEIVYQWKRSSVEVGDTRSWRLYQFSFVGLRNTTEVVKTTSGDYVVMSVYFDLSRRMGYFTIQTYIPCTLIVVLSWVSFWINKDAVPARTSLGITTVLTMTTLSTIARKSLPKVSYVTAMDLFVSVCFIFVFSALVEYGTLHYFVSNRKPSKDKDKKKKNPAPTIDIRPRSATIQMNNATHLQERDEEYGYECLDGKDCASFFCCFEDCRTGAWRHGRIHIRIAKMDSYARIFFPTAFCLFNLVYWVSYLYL
α1β3γ2 GABAA receptors, sequence (P63079 26-473 partner): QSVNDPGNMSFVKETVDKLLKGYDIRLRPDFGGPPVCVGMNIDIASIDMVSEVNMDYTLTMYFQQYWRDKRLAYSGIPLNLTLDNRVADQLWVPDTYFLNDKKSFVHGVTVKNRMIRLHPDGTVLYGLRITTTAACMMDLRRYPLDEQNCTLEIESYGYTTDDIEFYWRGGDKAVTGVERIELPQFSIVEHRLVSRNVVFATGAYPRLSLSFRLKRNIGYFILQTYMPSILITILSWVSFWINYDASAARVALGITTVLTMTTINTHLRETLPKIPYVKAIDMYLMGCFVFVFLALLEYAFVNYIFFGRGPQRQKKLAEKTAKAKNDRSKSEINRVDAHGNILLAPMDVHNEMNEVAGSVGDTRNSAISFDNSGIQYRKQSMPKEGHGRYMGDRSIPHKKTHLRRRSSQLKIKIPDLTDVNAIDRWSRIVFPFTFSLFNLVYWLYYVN

`C[C@@H]1N=C(c2ccccc2F)c2cc(Br)ccc2NC1=O` [SH-I-048A, (S)-7-bromo-5-(2-fluorophenyl)-3-methyl-1Hbenzo[e][1,4]diazepin-2(3H)-one] had an in vitro efficacy on α1β3γ2 GABAA receptors (concentration 1 nM) of 124%. In addition, on α1β3γ2 GABAA receptors (concentration 10 nM), the in vitro efficacy is on record as 256%. The “approximated potentiation at estimated in vivo free brain concentration” value at α1β3γ2 GABAA receptors (free concentration 3.26 nM (0.5 mg/kg i.p., 20 min), linear interpolation) is listed as 157%. Moreover, in data set [1] (0.5 mg/kg i.p., 20 min), the brain total concentration came out at 231.12 ± 52.27 nmol/kg and the “brain estimated free concentration” value is 3.26 nmol/kg. In addition, in [1] (2 mg/kg i.p., 20 min), the brain total concentration amounted to 750.59 ± 307.14 nmol/kg and the “brain estimated free concentration” value is recorded as 10.60 nmol/kg. In data set [1] (2 mg/kg i.p., 60 min), the brain total concentration amounted to 739.37 ± 182.94 nmol/kg and the “brain estimated free concentration” value is listed as 10.45 nmol/kg. In addition, in data set [1] (10 mg/kg i.p., 20 min), the brain total concentration was 2096.33 ± 858.32 nmol/kg and the “brain estimated free concentration” value was 29.62 nmol/kg. In data set [1] (10 mg/kg i.p., 60 min), the brain total concentration amounted to 1035.23 ± 421.19 nmol/kg and the “brain estimated free concentration” value was 14.63 nmol/kg. In addition, the SLA total distance in the data set with male Wistar rats [2] (10 mg/kg i.p.) is reported as 6.42 ± 2.26 m. Moreover, the “influence on total distance traveled during 30 min” value with male Wistar rats [2] (2, 5 and 10 mg/kg, one-way ANOVA p=0.061) was “did not reach statistical significance”. Moreover, the “distance traveled in second 5-min bin (5–10 min) vs solvent” value in the data set on male Wistar rats [2] (5 and 10 mg/kg, p=0.017 and p=0.008) was “traveled shorter distances than the solvent-treated animals”. Also, in the data set on male Wistar rats [3] (10 mg/kg i.p.), the “EPM % time on open arms” value worked out at 67.43 ± 12.34 % and the “EPM number of closed arm entries” value is listed as 4.00 ± 1.23. Moreover, the “influence on EPM parameters, preliminary study” value with male Wistar rats [3] (0.5 and 2 mg/kg, data not shown) is “devoid of any influences”. Moreover, the “effect of treatment on number of closed arm entries” value with male Wistar rats [3] (2, 5 and 10 mg/kg, one-way ANOVA p=0.072) is “no significant effect”. Besides, the “effect of treatment on percentage of time spent on open arms” value in the data set with male Wistar rats [3] (2, 5 and 10 mg/kg, one-way ANOVA p=0.095) is on record as “not significant”. In addition, in the data set with male Wistar rats [4] (10 mg/kg i.p.), the OF total distance is reported as 15.39 ± 5.35 m and the “OF % time in central zone” value is reported as 30.01 ± 15.49%. The “effect on total distance traveled in open field vs solvent” value with male Wistar rats [4] (10 mg/kg only, Dunnett p<0.001) is listed as “significantly decreased”. Further, in the data set on male Wistar rats [4] (0.2, 0.5, 2 and 10 mg/kg, p=0.669), the “effect on percent of time spent in the central zone” value is “not significantly affected”. The same molecule registered a GS grip strength with male Wistar rats [5] (10 mg/kg i.p.) of 2588.83 ± 169.52 g/kg. In addition, the “effect on grip strength vs solvent” value with male Wistar rats [5] (2, 5 and 10 mg/kg, p=0.002, p<0.001, p=0.002) is reported as “significant muscle relaxation”. Moreover, the “RR time on rotarod” value with male Wistar rats [6] (10 mg/kg i.p.) is 0.25 ± 0.16 s. For the same molecule, in the data set on male Wistar rats [7] (10 mg/kg i.p. daily), the “MWM latency Day 1” value is listed as 102.11 ± 9.11 s, the “MWM latency Day 2” value turned out to be 88.52 ± 9.40 s, the “MWM latency Day 3” value was 62.98 ± 14.13 s and the “MWM latency Day 4” value was found to be 53.39 ± 14.74 s. For the same molecule, the “MWM latency Day 5” value in the data set on male Wistar rats [7] (10 mg/kg i.p. daily) came out at 42.65 ± 13.99 s. The “effect of Treatment on paw withdrawal threshold 48 h after surgery” value in the data set on male Wistar rats [8] (10 mg/kg, one to three doses, p=0.157) was “no significant effect”. Also, the “paw withdrawal threshold 24 h after injury vs solvent” value in the data set on male Wistar rats [8] (three doses of 10 mg/kg (0, 12, 23 h), p=0.015) is recorded as “significantly higher paw withdrawal threshold; also recorded: reversed mechanical hyperalgesia”.
Consider `CN1C(=O)CN=C(c2ccccc2)c2cc(Cl)ccc21` [diazepam, reference compound], for which, in the data set with male Wistar rats [2] (2 mg/kg i.p.), the SLA total distance turned out to be 7.17 ± 1.13 m. Also, in the data set with male Wistar rats [3] (2 mg/kg i.p.), the “EPM % time on open arms” value was determined as 76.67 ± 6.67 % and the “EPM number of closed arm entries” value was determined as 4.09 ± 0.77. In addition, in the data set with male Wistar rats [4] (2 mg/kg i.p.), the OF total distance was found to be 24.50 ± 5.34 m and the “OF % time in central zone” value was 3.09 ± 1.15%. The molecule further came in with a GS grip strength with male Wistar rats [5] (2 mg/kg i.p.) of 1722.50 ± 197.65 g/kg. Further, the “RR time on rotarod” value in the data set on male Wistar rats [6] (2 mg/kg i.p.) came out at 41.70 ± 9.79 s. In the data set with male Wistar rats [7] (2 mg/kg i.p. daily), the “MWM latency Day 1” value is 103.45 ± 10.64 s, the “MWM latency Day 2” value came to 92.82 ± 6.40 s, the “MWM latency Day 3” value turned out to be 77.83 ± 15.52 s and the “MWM latency Day 4” value turned out to be 59.02 ± 9.78 s. For the same molecule, in the data set with male Wistar rats [7] (2 mg/kg i.p. daily), the “MWM latency Day 5” value is listed as 56.40 ± 10.20 s. Moreover, the “effect on hind paw hypersensitivity” value in data set [9] (highest dose tested (10 mg/kg)) was “able to attenuate hind paw hypersensitivity”.
As to `Cc1ccc(-c2nc3ccc(C)cn3c2CC(=O)N(C)C)cc1` [zolpidem], in data set [9], the “activity in chronic constriction injury model” value is “completely inactive”.
As to `CC(C)(C)OC(=O)c1cc2c(cn1)[nH]c1ccccc12` [β-CCt, t-butyl-β-carboline-3-carboxylate], in the data set on male Wistar rats [6] (β-CCt 30 mg/kg added to 10 and 25 mg/kg SH-I-048A, 0.5, 1 and 1.5 h), the “effect of adding β-CCt on latency to fall from the revolving rod” value is “increased latency to fall”.
